ChEMBL document CHEMBL2203068, “Antibacterial butenolides from the Korean tunicate Pseudodistoma antinboja” (2012)
Values after ≈ are worked out from the molar mass of the structure shown. Active and inactive are the calls of the source. The rule behind the calls is not given here.

Columns and labels:
[1] = tested on: Klebsiella pneumoniae; assay: Antimicrobial activity against Klebsiella pneumoniae ATCC 4352 incubated for 24 hrs by microtiter broth dilution method; format: functional, organism-based
Procedure, shortened: (§1)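 Two-fold serial dilutions of compounds in DMSO were added to Mueller Hinton broth in 96-well microtiter plates (final 0.64% DMSO). Wells were inoculated with overnight bacterial culture at 5 × 10⁵ cfu/mL and incubated at 37 °C for 24 h. The MIC was the lowest concentration with no visible growth.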

[2] = tested on: Salmonella typhimurium; assay: Antimicrobial activity against Salmonella typhimurium ATCC 14028 incubated for 24 hrs by microtiter broth dilution method; format: functional, organism-based; details: Salmonella enterica subsp. enterica serovar Typhimurium; procedure, shortened: as §1
[3] = tested on: Escherichia coli; assay: Antimicrobial activity against Escherichia coli ATCC 11775 incubated for 24 hrs by microtiter broth dilution method; format: functional, organism-based; procedure, shortened: as §1
[4] = tested on: Staphylococcus aureus; assay: Antimicrobial activity against Staphylococcus aureus ATCC 6538 incubated for 24 hrs by microtiter broth dilution method; format: functional; details: ATCC 6538, 24 h; procedure, shortened: as §1
[5] = tested on: Staphylococcus epidermidis; assay: Antimicrobial activity against Staphylococcus epidermidis ATCC 12228 incubated for 24 hrs by microtiter broth dilution method; format: functional; details: ATCC 12228, 24 h; procedure, shortened: as §1
[6] = tested on: Kocuria rhizophila; assay: Antimicrobial activity against Kocuria rhizophila ATCC 9341 incubated for 24 hrs by microtiter broth dilution method; format: functional; details: ATCC 9341, 24 h; procedure, shortened: as §1
[7] = tested on: Bacillus subtilis; assay: Antimicrobial activity against Bacillus subtilis ATCC 6633 incubated for 24 hrs by microtiter broth dilution method; format: functional; details: ATCC 6633, 24 h; procedure, shortened: as §1
[8] = tested on: Staphylococcus aureus; assay: Antimicrobial activity against methicillin-sensitive Staphylococcus aureus CCARM 0027 incubated for 24 hrs by microtiter broth dilution method; format: functional; details: CCARM 0027, 24 h
Procedure, shortened: (§2)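 Two-fold serial dilutions of compound in DMSO were made in Mueller Hinton broth in 96-well microtiter plates, with 0.64% DMSO final. Each well was inoculated with an overnight bacterial culture at 5 × 10⁵ cfu/mL and incubated at 37 °C for 24 h. MIC was the lowest concentration showing no visible growth.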

[9] = tested on: Staphylococcus aureus; assay: Antimicrobial activity against methicillin-sensitive Staphylococcus aureus CCARM 0204 incubated for 24 hrs by microtiter broth dilution method; format: functional; details: CCARM 0204, 24 h; procedure, shortened: as §2
[10] = tested on: Staphylococcus aureus; assay: Antimicrobial activity against methicillin-sensitive Staphylococcus aureus CCARM 0205 incubated for 24 hrs by microtiter broth dilution method; format: functional; details: CCARM 0205, 24 h; procedure, shortened: as §2
[11] = tested on: Staphylococcus aureus; assay: Antimicrobial activity against methicillin-sensitive Staphylococcus aureus CCARM 3640 incubated for 24 hrs by microtiter broth dilution method; format: functional; details: CCARM 3640, 24 h; procedure, shortened: as §2
[12] = tested on: Staphylococcus aureus; assay: Antimicrobial activity against methicillin-resistant Staphylococcus aureus CCARM 3089 incubated for 24 hrs by microtiter broth dilution method; format: functional; details: CCARM 3089, 24 h; procedure, shortened: as §2
[13] = tested on: Staphylococcus aureus; assay: Antimicrobial activity against methicillin-resistant Staphylococcus aureus CCARM 3090 incubated for 24 hrs by microtiter broth dilution method; format: functional; details: CCARM 3090, 24 h; procedure, shortened: as §2
[14] = tested on: Staphylococcus aureus; assay: Antimicrobial activity against methicillin-resistant Staphylococcus aureus CCARM 3634 incubated for 24 hrs by microtiter broth dilution method; format: functional; details: CCARM 3634, 24 h; procedure, shortened: as §2
[15] = tested on: Staphylococcus aureus; assay: Antimicrobial activity against methicillin-resistant Staphylococcus aureus CCARM 3635 incubated for 24 hrs by microtiter broth dilution method; format: functional; details: CCARM 3635, 24 h; procedure, shortened: as §2

SMILES | MIC [1] | MIC [2] | MIC [3] | MIC [4] [µg/mL] | MIC [5] [µg/mL] | MIC [6] [µg/mL] | MIC [7] [µg/mL] | MIC [8] [µg/mL] | MIC [9] [µg/mL] | MIC [10] [µg/mL] | MIC [11] [µg/mL] | MIC [12] [µg/mL] | MIC [13] [µg/mL] | MIC [14] [µg/mL] | MIC [15] [µg/mL]
COc1ccc(C=C2OC(=O)C=C2c2cc(Br)c(O)c(Br)c2)cc1 [RUBROLIDE P] | inactive | inactive | inactive | > 50 | 50 (≈ 111 µM) | 6.3 (≈ 13.9 µM) | 50 (≈ 111 µM) | > 32 | > 32 | > 32 | > 32 | > 32 | > 32 | > 32 | > 32
CC12C[C@@]34C=CC(=O)[C@@](C)(CCC(=O)Nc5c(O)ccc(C(=O)O)c5O)C3[C@H](CC1C4)O2 (some centres undefined) [PLATENSIMYCIN] |  |  |  |  |  |  |  | 4 (≈ 9.06 µM) | 4 (≈ 9.06 µM) | 4 (≈ 9.06 µM) | 8 (≈ 18.1 µM) | 8 (≈ 18.1 µM) | 8 (≈ 18.1 µM) | 8 (≈ 18.1 µM) | 8 (≈ 18.1 µM)
O=C1C=C(c2cc(Br)c(O)c(Br)c2)/C(=C/c2cc(Br)c(O)c(Br)c2)O1 [RUBROLIDE A] | inactive | inactive | inactive | 3.1 (≈ 5.2 µM) | 1.6 (≈ 2.69 µM) | 1.6 (≈ 2.69 µM) | 1.6 (≈ 2.69 µM) | 4 (≈ 6.71 µM) | 4 (≈ 6.71 µM) | 4 (≈ 6.71 µM) | 8 (≈ 13.4 µM) | 8 (≈ 13.4 µM) | 8 (≈ 13.4 µM) | 8 (≈ 13.4 µM) | 8 (≈ 13.4 µM)
CN[C@H](CC(C)C)C(=O)N[C@H]1C(=O)N[C@@H](CC(N)=O)C(=O)N[C@H]2C(=O)N[C@H]3C(=O)N[C@H](C(=O)N[C@H](C(=O)O)c4cc(O)cc(O)c4-c4cc3ccc4O)[C@H](O)c3ccc(c(Cl)c3)Oc3cc2cc(c3O[C@@H]2O[C@H](CO)[C@@H](O)[C@H](O)[C@H]2O[C@H]2C[C@](C)(N)[C@H](O)[C@H](C)O2)Oc2ccc(cc2Cl)[C@H]1O [VANCOMYCIN] |  |  |  |  |  |  |  |  | 0.25 (≈ 0.173 µM) | < 0.13 | 0.25 (≈ 0.173 µM) |  |  |  | 
CCCCCCCCCC(=O)N[C@@H](Cc1c[nH]c2ccccc12)C(=O)N[C@H](CC(N)=O)C(=O)N[C@@H](CC(=O)O)C(=O)N[C@@H]1C(=O)NCC(=O)N[C@@H](CCCN)C(=O)N[C@@H](CC(=O)O)C(=O)N[C@H](C)C(=O)N[C@@H](CC(=O)O)C(=O)NCC(=O)N[C@H](CO)C(=O)N[C@@H]([C@H](C)CC(=O)O)C(=O)N[C@@H](CC(=O)c2ccccc2N)C(=O)O[C@@H]1C |  |  |  |  |  |  |  | 16 (≈ 9.87 µM) | 4 (≈ 2.47 µM) | 2 (≈ 1.23 µM) | 16 (≈ 9.87 µM) | > 32 | > 32 | > 32 | > 32
COc1ccc(C=C2OC(=O)C=C2c2ccc(O)c(Br)c2)cc1 | inactive | inactive | inactive | > 50 | 25 (≈ 67 µM) | 3.1 (≈ 8.31 µM) | 50 (≈ 134 µM) | > 32 | > 32 | > 32 | > 32 | > 32 | > 32 | > 32 | > 32
